The values that follow come from PubChem BioAssay.

Active and inactive are the calls of the source.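 Rule for the calls, unless noted: active = Her2 level under about 52% in both replicate screens, with viability over 70% of control (limit read from the data); inconclusive = Her2 under the limit in one screen only, or viability under 70%; inactive = Her2 level above the set limit.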

Experiment [1] is described as follows: reducers of endogenous Her2 protein level, primary screen, SKBR3 breast tumor cells, AlphaScreen, ATP viability (AID 461).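 For Her2 level: lower value means less Her2 protein in the cells.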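 For viability: percent of carrier control wells set as 100% viability.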 Conditions: 18-24 h, measured here: SKBR3 viability, ATP luminescence, at 10 µM.
Experiment [2] concerns the target Receptor tyrosine-protein kinase erbB-2 (Homo sapiens) (UniProt P04626). Described as above. Conditions: 18-24 h, at 10 µM, stronger effect = lower value.
Experiment [3] in a line: SK-BR-3 cell growth inhibitors, pilot screen, 24 h, human (AID 572;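 active = viability at or below 10% of carrier control in both of two separate runs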;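 note: compound exposure lasted between 18 and 24 h rather than exactly 24 h; 100% = carrier-treated control wells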). The following applies: SK-BR-3 viability, CellTiter-Glo luminescence, at 10 µM, stronger effect = lower value.
The nature of experiment [4]: HUVEC growth inhibition – cell-based, human, primary screen (AID 575;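 active = viability at or below 30% in both replicate assays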;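 note: 100% = median of untreated cell wells with 0.1% DMSO on each plate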). The following applies: HUVEC proliferation, CellTiter-Glo luminescence, 72 h; at 10 µM; stronger effect = lower value. In a few lines:
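Assay system: Primary human umbilical vein endothelial cells | Quantity: 1250 cells per well | Medium: Supplemented EBM, 2% fetal bovine serum | Detection: CellTiter-Glo luminescence measuring cellular ATP | Read-out: % viability vs DMSO wells | Plate: Collagen-coated 384-well format | Times: 72 h exposure, 37 °C, 5% CO2, 30 min RT equilibration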

The nature of experiment [5]: growth inhibitors of H69AR lung tumor, primary screen, human, duplicate replicates (AID 580;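 active = viability at or under a set limit in both replicates, limit being median viability minus 3 SD, cut at about 48% in these data, passing the limit was not always enough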;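 note: 100% = mean luminescence of untreated wells and 0% = no signal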). The following applies: H69AR lung tumor cells viability, ATP luminescence, 72 h; at 10 µM; stronger effect = lower value.
Experiment [6] in a line: reversal of MRP1-mediated doxorubicin resistance, pilot screen, H69AR cells, doxorubicin co-treatment (AID 601;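 active = viability loss from added drug above about 55%, and viability with drug at most 40%, in both replicates, limit read from the data, passing the limit was not always enough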). Conditions: CellTiter-Glo, 72 h, at 10 µM; for differential viability (reversal): stronger effect = higher value.
A short description of experiment [7]: 384-well plate pilot, post-Golgi transport modulator project, inhibition of yeast transport mutant growth (AID 636; in the data active = inhibition above about 31%). Conditions: absorbance 615 nm, about 18 h, stronger effect = higher value.
Experiment [8] in a line: growth suppression of yeast trafficking mutant, preliminary HTS, modulators of trafficking downstream of Golgi apparatus project, 1536-format plate, OD 615 nm (AID 637; in the data active = inhibition above about 30%). The following applies: yeast transport mutant growth, absorbance 615 nm, 18 h; stronger effect = higher value.
Where [9] appears, read: H69AR cells + 2 uM doxorubicin, measured here: viability with 2 uM doxorubicin, stronger effect = lower value.
Where [10] appears, read: H69AR cells, compound alone cytotoxicity.

Chain of Receptor tyrosine-protein kinase erbB-2 (Homo sapiens) (P04626 whole entry, looked up): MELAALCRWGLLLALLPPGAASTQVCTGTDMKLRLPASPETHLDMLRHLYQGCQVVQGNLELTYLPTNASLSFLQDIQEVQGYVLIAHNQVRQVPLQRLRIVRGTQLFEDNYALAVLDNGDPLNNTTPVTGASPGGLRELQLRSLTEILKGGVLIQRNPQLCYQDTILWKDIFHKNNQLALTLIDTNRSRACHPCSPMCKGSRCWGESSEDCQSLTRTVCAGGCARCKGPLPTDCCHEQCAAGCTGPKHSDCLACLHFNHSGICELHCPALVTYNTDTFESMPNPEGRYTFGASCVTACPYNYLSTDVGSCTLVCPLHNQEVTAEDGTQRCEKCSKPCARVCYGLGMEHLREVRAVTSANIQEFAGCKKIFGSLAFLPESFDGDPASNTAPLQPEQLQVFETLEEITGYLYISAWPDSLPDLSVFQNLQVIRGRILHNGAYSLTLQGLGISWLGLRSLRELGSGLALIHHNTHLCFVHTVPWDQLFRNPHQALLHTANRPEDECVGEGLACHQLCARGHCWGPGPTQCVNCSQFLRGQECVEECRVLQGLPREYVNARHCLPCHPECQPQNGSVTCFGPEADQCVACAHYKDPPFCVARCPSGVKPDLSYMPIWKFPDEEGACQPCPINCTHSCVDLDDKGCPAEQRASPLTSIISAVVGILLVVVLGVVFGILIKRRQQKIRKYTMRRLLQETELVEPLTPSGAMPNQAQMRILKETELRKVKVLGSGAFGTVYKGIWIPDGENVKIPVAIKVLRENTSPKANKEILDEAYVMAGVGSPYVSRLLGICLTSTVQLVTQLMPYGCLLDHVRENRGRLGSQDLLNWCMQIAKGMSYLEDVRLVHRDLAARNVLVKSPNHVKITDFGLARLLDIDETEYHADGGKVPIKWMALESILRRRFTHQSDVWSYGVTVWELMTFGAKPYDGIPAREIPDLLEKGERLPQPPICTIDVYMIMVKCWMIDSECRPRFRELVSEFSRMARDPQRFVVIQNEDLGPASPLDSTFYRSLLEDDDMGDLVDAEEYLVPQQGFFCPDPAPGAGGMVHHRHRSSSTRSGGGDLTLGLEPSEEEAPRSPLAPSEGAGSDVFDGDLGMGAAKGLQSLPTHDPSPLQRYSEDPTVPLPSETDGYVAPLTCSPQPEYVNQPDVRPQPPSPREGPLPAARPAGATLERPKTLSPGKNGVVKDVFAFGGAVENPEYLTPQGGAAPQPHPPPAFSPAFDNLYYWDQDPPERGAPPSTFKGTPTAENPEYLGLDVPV

As for `Cc1ccccc1N(C)S(=O)(=O)c1ccc2[nH]cc(C(=O)NCC3CCCO3)c(=O)c2c1` (stereo not given), the viability is 83% in experiment [1]; 83% (inactive) in experiment [3]; 90.1% (inactive) in experiment [4]; 91.7% (inactive) in experiment [5]; 87.5% in experiment [6] (setting [9]); 91.7% in experiment [6] (setting [10]). In addition, the Her2 level in experiment [2] is 71% (inactive). In experiment [6] (H69AR cells + 2 uM doxorubicin), the differential viability (reversal) is 4.24% (inactive). In addition, the inhibition in experiment [7] is -4.61% (inactive); in experiment [8], 0.17% (inactive).

Regarding `COc1ccc2cnn(-c3ccccc3)c(=O)c2c1OC`, the viability in experiment [1] is 98%; in experiment [3], 98% (inactive); in experiment [4] it was 126% (inactive); in experiment [5], 103% (inactive); in experiment [6] (setting [9]) it was 84.6%; in experiment [6] (setting [10]) it was 103%. Further, the Her2 level in experiment [2] was 91% (inactive). For the same compound, the differential viability (reversal) in experiment [6] (H69AR cells + 2 uM doxorubicin) was 18.2% (inactive). Besides, the values for the inhibition in experiment [7] and in experiment [8] were -1.71% (inactive) and 1.64% (inactive), respectively.

With `Cc1ccc(CCNC(=O)C2CCN(S(=O)(=O)c3ccc4c(c3)CCC(=O)N4)CC2)cc1`, the viability was 98.5% in experiment [1]; 98.5% (inactive) in experiment [3]; 44.2% (inactive) in experiment [4]; 79.9% (inactive) in experiment [5]; 69.3% in experiment [6] (setting [9]); 79.9% in experiment [6] (setting [10]). The Her2 level in experiment [2] is 100% (inactive). For the same compound, the differential viability (reversal) in experiment [6] (H69AR cells + 2 uM doxorubicin) was 10.6% (inactive). For the same compound, the inhibition was -0.67% (inactive) in experiment [7] and -6.07% (inactive) in experiment [8].

As to `COc1ccc(CNc2nc3nc(C)cc(C)n3n2)cc1OC`, the viability is 104% in experiment [1]; 104% (inactive) in experiment [3]; 111% (inactive) in experiment [4]; 108% (inactive) in experiment [5]; 103% in experiment [6] (setting [9]); 108% in experiment [6] (setting [10]). In experiment [2], the Her2 level was 94.5% (inactive). In experiment [6] (H69AR cells + 2 uM doxorubicin), the differential viability (reversal) was 5.1% (inactive). The inhibition is -1.71% (inactive) in experiment [7] and 7.21% (inactive) in experiment [8].

In the case of `CCOC(=O)Cn1c(CN2CCN(c3cccc(Cl)c3)CC2)nc2c1c(=O)[nH]c(=O)n2C`, the viability in experiment [1] was 92.5%; in experiment [3], 92.5% (inactive); in experiment [4], 69% (inactive); in experiment [5], 72.5% (inactive); in experiment [6] (setting [9]), 78.7%; in experiment [6] (setting [10]), 72.5%. Also, in experiment [2], the Her2 level was 87% (inactive). In addition, in experiment [6] (H69AR cells + 2 uM doxorubicin), the differential viability (reversal) was -6.24% (inactive). In addition, the inhibition in experiment [7] is 0% (inactive); in experiment [8] it was 1.17% (inactive).

As to `Cn1c(CCCNC(=O)c2ccccc2)nc2ccccc21`, the viability is 112% in experiment [1]; 112% (inactive) in experiment [3]; 103% (inactive) in experiment [4]; 100% (inactive) in experiment [5]; 81.7% in experiment [6] (setting [9]); 100% in experiment [6] (setting [10]). The Her2 level in experiment [2] is 83% (inactive). In experiment [6] (H69AR cells + 2 uM doxorubicin), the differential viability (reversal) was 18.6% (inactive). The results for the inhibition in experiment [7] and in experiment [8] were -8.65% (inactive) and -1.83% (inactive), respectively.

Take `COc1ccc(S(=O)(=O)N2CCN(CC(=O)Nc3ccc(C)c(F)c3)CC2)cc1`: the viability was 89.5% in experiment [1]; 89.5% (inactive) in experiment [3]; 86.4% (inactive) in experiment [4]; 25.5% (active) in experiment [5]; 51.4% in experiment [6] (setting [9]); 25.5% in experiment [6] (setting [10]). The Her2 level in experiment [2] was 93.5% (inactive). Moreover, the differential viability (reversal) in experiment [6] (H69AR cells + 2 uM doxorubicin) was -25.9% (inactive). Further, the inhibition was -5.2% (inactive) in experiment [7] and -1.94% (inactive) in experiment [8].

On to `COc1cc(C2CC(=O)NC3=C2C(=O)CC(C)(C)C3)ccc1O` (stereo not given), for which the viability is 89.5% in experiment [1]; 89.5% (inactive) in experiment [3]; 82.7% (inactive) in experiment [4]; 109% (inactive) in experiment [5]; 89.5% in experiment [6] (setting [9]); 109% in experiment [6] (setting [10]). The Her2 level in experiment [2] was 93.5% (inactive). For the same compound, in experiment [6] (H69AR cells + 2 uM doxorubicin), the differential viability (reversal) is 19.9% (inactive). The inhibition in experiment [7] was -3.82% (inactive); in experiment [8], -4.17% (inactive).

On to `Cc1c(NC(=O)C(C)OC(=O)C(NC(=O)c2ccco2)C(C)C)c(=O)n(-c2ccccc2)n1C` (stereo not given), for which the viability was 91% in experiment [1]; 91% (inactive) in experiment [3]; 90.9% (inactive) in experiment [4]; 91.5% (inactive) in experiment [5]; 85.8% in experiment [6] (setting [9]); 91.5% in experiment [6] (setting [10]). Moreover, the Her2 level in experiment [2] is 91.5% (inactive). In experiment [6] (H69AR cells + 2 uM doxorubicin), the differential viability (reversal) was 5.67% (inactive). In addition, the inhibition was -6.89% (inactive) in experiment [7] and -5.5% (inactive) in experiment [8].

As for `Cn1cnc(S(=O)(=O)Nc2ccc(C(F)(F)F)cc2)c1`, the viability in experiment [1] was 86%; in experiment [3] it was 86% (inactive); in experiment [4] it was 105% (inactive); in experiment [5], 91.7% (inactive); in experiment [6] (setting [9]), 85.4%; in experiment [6] (setting [10]) it was 91.7%. In addition, in experiment [2], the Her2 level was 98.5% (inactive). Also, in experiment [6] (H69AR cells + 2 uM doxorubicin), the differential viability (reversal) is 6.29% (inactive). Moreover, the inhibition is 1.41% (inactive) in experiment [7] and -11.7% (inactive) in experiment [8].

For `CCn1cc(C(=O)O)c(=O)c2cc(F)c(N3CCN(C(=O)Nc4ccccc4)CC3)cc21`, the viability was 108% in experiment [1]; 108% (inactive) in experiment [3]; 111% (inactive) in experiment [4]; 79.5% (inactive) in experiment [5]; 81.1% in experiment [6] (setting [9]); 79.5% in experiment [6] (setting [10]). Moreover, in experiment [2], the Her2 level is 92% (inactive). Besides, the differential viability (reversal) in experiment [6] (H69AR cells + 2 uM doxorubicin) was -1.55% (inactive). Besides, the inhibition in experiment [7] is -3.87% (inactive); in experiment [8], 0% (inactive).

Take `CCOc1ccc(N2CC(C(=O)Nc3cccc(C)c3C)CC2=O)cc1` (stereo not given): the viability in experiment [1] was 118%; in experiment [3] it was 118% (inactive); in experiment [4] it was 111% (inactive); in experiment [5], 108% (inactive); in experiment [6] (setting [9]) it was 95.9%; in experiment [6] (setting [10]), 108%. The Her2 level in experiment [2] was 110% (inactive). The differential viability (reversal) in experiment [6] (H69AR cells + 2 uM doxorubicin) was 12.1% (inactive). The inhibition was -3.47% (inactive) in experiment [7] and -4.43% (inactive) in experiment [8].

For `COc1ccc(NC(=O)c2cc(C)on2)cc1OC`, the viability in experiment [1] was 110%; in experiment [3], 110% (inactive); in experiment [4] it was 104% (inactive); in experiment [5], 96.7% (inactive); in experiment [6] (setting [9]), 88.6%; in experiment [6] (setting [10]), 96.7%. Moreover, in experiment [2], the Her2 level is 93% (inactive). In experiment [6] (H69AR cells + 2 uM doxorubicin), the differential viability (reversal) was 8.07% (inactive). Further, the inhibition in experiment [7] was -5.87% (inactive); in experiment [8], 3.28% (inactive).

For the compound `COc1ccc(C2CC(=O)C(C=NCCN3CCOCC3)=C(O)C2)cc1` (stereo not given), the viability in experiment [1] was 87.5%; in experiment [3], 87.5% (inactive); in experiment [4], 85.7% (inactive); in experiment [5] it was 98.5% (inactive); in experiment [6] (setting [9]), 95.8%; in experiment [6] (setting [10]) it was 98.5%. In experiment [2], the Her2 level was 87% (inactive). Besides, in experiment [6] (H69AR cells + 2 uM doxorubicin), the differential viability (reversal) was 2.73% (inactive). In addition, the inhibition in experiment [7] was -0.79% (inactive); in experiment [8], 8.69% (inactive).

`COc1ccc(-c2cc(C(F)(F)F)n3nc(C(=O)N4CCOCC4)nc3n2)cc1`: the viability in experiment [1] is 88%; in experiment [3], 88% (inactive); in experiment [4], 101% (inactive); in experiment [5], 94.1% (inactive); in experiment [6] (setting [9]), 89.6%; in experiment [6] (setting [10]), 94.1%. The Her2 level in experiment [2] was 116% (inactive). Moreover, the differential viability (reversal) in experiment [6] (H69AR cells + 2 uM doxorubicin) is 4.48% (inactive). Also, the inhibition in experiment [7] is -0.64% (inactive); in experiment [8], -4.17% (inactive).
